Experimental findings from ChEMBL document CHEMBL5038671, “Hydrophobic Tagging-Induced Degradation of PDEδ in Colon Cancer Cells” (ACS Med Chem Lett, 2022) are described below.

What is called IC50 is the concentration that gives 50% inhibition. What is called Ki is a measure of affinity in units of concentration, obtained from inhibition or displacement.

Assay [1] deals with SW480. Kind of assay: Antiproliferative activity against human SW480 cells assessed as cell growth inhibition and measured after 72 hrs by CCK8 assay. As to conditions: SW480, 72 h. On the technique in general: Tetrazolium assays rely on reduction of a dye to a coloured formazan, in cell work by metabolically active cells.
The subject of the next assay is HCT-116. Kind of assay: Antiproliferative activity against human HCT-116 cells assessed as cell growth inhibition and measured after 72 hrs by CCK8 assay. As to conditions: HCT-116, 72 h.
Assay [2] relates to SW480. As to the kind of experiment: Antiproliferative activity against human SW480 cells assessed as apoptosis induction at 50 uM measured for 24 hrs by Annexin V-FITC/PI staining based flow cytometry analysis (reference value: 46%). It counts as functional. (In general: A flow cytometer gives signals particle by particle.)
For assay [3], the system named is SW480. Kind of assay: Down regulation of p-Akt expression in human SW480 cells measured for 24 hrs by western blot analysis. It counts as functional, cell-based. In outline: (§1)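 PDEδ downstream proteins examined in SW480 cells treated 24 h, by Western blot; blots repeated at least three times, bar graphs as mean ± SD.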
The subject of assay [4] is SW480. Kind of assay: Down regulation of p-ERK expression in human SW480 cells measured for 24 hrs by western blot analysis. It is filed as functional, cell-based. In outline: as §1
A general note: Immunoblotting shows a protein as a band on a membrane.

Assay [5] relates to SW480. Kind of assay: Antiproliferative activity against human SW480 cells assessed as apoptosis induction at 30 uM measured for 24 hrs by Annexin V-FITC/PI staining based flow cytometry analysis (reference value: 46%). It counts as functional.
Assay [6] deals with SW480. Kind of assay: Antiproliferative activity against human SW480 cells assessed as apoptosis induction at 40 uM measured for 24 hrs by Annexin V-FITC/PI staining based flow cytometry analysis (reference value: 46%). It counts as functional.
The target in assay [7] is Retinal rod rhodopsin-sensitive cGMP 3',5'-cyclic phosphodiesterase subunit delta (Homo sapiens, UniProt O43924). Kind of assay: Binding affinity to PDE delta (unknown origin) assessed as dissociation constant measured after 2 hrs by fluorescence polarization assay.
Chain of Retinal rod rhodopsin-sensitive cGMP 3',5'-cyclic phosphodiesterase subunit delta (O43924 whole entry): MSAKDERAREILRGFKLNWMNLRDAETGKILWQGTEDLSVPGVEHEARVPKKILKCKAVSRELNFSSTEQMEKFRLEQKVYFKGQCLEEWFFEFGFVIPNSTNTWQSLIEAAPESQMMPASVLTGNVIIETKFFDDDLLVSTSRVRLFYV

Consider `Cc1ccc(-n2nc3c(=O)n(CCCC(=O)NCCc4ccc(NC(=O)CCCCCCNC(=O)CC56CC7CC(CC(C7)C5)C6)cc4)nc(C)c3c2C)cc1`, for which the IC50 with SW480 [1] and in the assay with HCT-116 was above 100 µM in each case.
In the case of `Cc1ccc(-n2nc3c(=O)n(CCCC(=O)NCCc4ccc(NC(=O)CCCCCC(=O)NCC56CC7CC(CC(C7)C5)C6)cc4)nc(C)c3c2C)cc1`, the IC50 in the assay on SW480 [1] and in the assay with HCT-116 was above 100 µM throughout.
As for `Cc1ccc(-n2nc3c(=O)n(CCCC(=O)NCC(C)c4ccccc4)nc(C)c3c2C)cc1` (centres undefined), the results for the IC50 in the assay on SW480 [1] and in the assay with HCT-116 were 18.3 µM and 82.4 µM, respectively. In addition, the Activity in the assay on SW480 [2] was found to be 5.4%.
As for `Cc1ccc(-n2nc3c(=O)n(CCCC(=O)NCCOCCOCCNC(=O)CC45CC6CC(CC(C6)C4)C5)nc(C)c3c2C)cc1`, the IC50 amounted to 5.4 µM in the assay with SW480 [1] and 18.5 µM in the assay on HCT-116.
For `Cc1ccc(-n2nc3c(=O)n(CCCC(=O)NCCCCCCNC(=O)CC45CC6CC(CC(C6)C4)C5)nc(C)c3c2C)cc1`, the Activity entry with SW480 [3] is “Dose-Dependent Effect”; with SW480 [4], “Dose-Dependent Effect”; with SW480 [5], 15.23%; in the assay on SW480 [6], 83.67%. For the same compound, the IC50 is 4.8 µM in the assay on SW480 [1] and 7.7 µM with HCT-116.
Take `Cc1ccc(-n2nc3c(=O)n(CCCC(=O)NCCc4ccc(NC(=O)CCCC(=O)NCC56CC7CC(CC(C7)C5)C6)cc4)nc(C)c3c2C)cc1`: the results for the IC50 with SW480 [1] and in the assay with HCT-116 were 19.8 µM and 39 µM, respectively.
The corresponding values for `Cc1ccc(-n2nc3c(=O)n(CCCC(=O)NCCCCCC(=O)NCC45CC6CC(CC(C6)C4)C5)nc(C)c3c2C)cc1` are above 100 µM and 32.5 µM.
For `Cc1ccc(-n2nc3c(=O)n(CCCC(=O)NCCCC(=O)NCC45CC6CC(CC(C6)C4)C5)nc(C)c3c2C)cc1` the same measures were 8 µM and 11.4 µM.
The corresponding values for `Cc1ccc(-n2nc3c(=O)n(CCCC(=O)NCC45CC6CC(CC(C6)C4)C5)nc(C)c3c2C)cc1` are above 100 µM and above 100 µM.
With `Cc1ccc(-n2nc3c(=O)n(CCCC(=O)NC45CC6CC(CC(C6)C4)C5)nc(C)c3c2C)cc1`, the IC50 in the assay with SW480 [1] and in the assay on HCT-116 was above 100 µM throughout.
On to `Cc1ccc(-n2nc3c(=O)n(CCCC(=O)NCCc4ccc(NC(=O)CCCCCCCCCC(=O)NCC56CC7CC(CC(C7)C5)C6)cc4)nc(C)c3c2C)cc1`, for which the Ki in assay [7] is above 1 µM. The IC50 with SW480 [1] was 14 µM; with HCT-116 it was above 100 µM.
With `Cc1ccc(-n2nc3c(=O)n(CCCC(=O)NCCCCCCCCNC(=O)CC45CC6CC(CC(C6)C4)C5)nc(C)c3c2C)cc1`, the IC50 in the assay with SW480 [1] came out at 5.6 µM; in the assay with HCT-116, 17.7 µM.
As to `Cc1ccc(-n2nc3c(=O)n(CCCC(=O)NCCNC(=O)CC45CC6CC(CC(C6)C4)C5)nc(C)c3c2C)cc1`, the values for the IC50 in the assay with SW480 [1] and with HCT-116 were 10 µM and 20.4 µM, respectively.
As to `Cc1ccc(-n2nc3c(=O)n(CCCC(=O)NCCCCNC(=O)CC45CC6CC(CC(C6)C4)C5)nc(C)c3c2C)cc1`, the IC50 came to 7 µM with SW480 [1] and 50.7 µM in the assay with HCT-116.
